The test system of data set [1] is 786-0. Put plainly: Antiproliferative activity against human 786-0 cells at 0.1 to 10 uM incubated for 24 to 72 hrs by MTT assay. The format is functional, cell-based. In a few lines:
(§1)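 Clear cell renal carcinoma lines (786-O with wild-type PB1 expression; Rcc4 with PB1 downregulation) treated with compound; proliferation read-out.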

Data set [2] relates to C2C12. In words: Cytotoxicity against mouse C2C12 cells assessed as cell viability up to 50 uM after 72 hrs by MTT assay. The class given is cell-based. Particulars: c2c12, 72 h. For orientation: Formazan colour is commonly taken as a measure of viable cells.
For data set [3], the system named is C2C12. Put plainly: Inhibition of differentiation in mouse C2C12 cells assessed as suppression of MyHC expression at 1 uM by HRP-peroxidase-based immunocytochemistry. The format is functional, cell-based. In short, it runs like this: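 C2C12 myoblasts grown with compound through differentiation, normally complete within 48 hours. Fusion into myotubes was scored, along with expression of the early marker myogenin and of myosin heavy chain (MyHC) in myotubes.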

Data set [4] has as its system RCC4. In words: Antiproliferative activity against human RCC4 cells at 0.1 to 10 uM incubated for 24 to 72 hrs by MTT assay. The class given is functional, cell-based. In short, it runs like this: as §1
Data set [5] concerns the target T1, SWI/SNF-related matrix-associated actin-dependent regulator of chromatin subfamily A member 2 (Homo sapiens, UniProt P51531). Put plainly: Binding affinity to human SMARC2A expressed in BL21 (DE3)-R3-BirA cells assessed as change in melting temperature at 10 uM by sypro-orange dye-based differential scanning fluorimetric analysis. The class given is cell-based. In a few lines: (§2)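 Thermal shift (DSF) screen of bromodomain proteins with compound at 10 μM; binding read as change in melting temperature (Tm shift).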
In general terms: DSF heats the sample and reads unfolding from a dye or from intrinsic fluorescence.

Data set [6] relates to C3H 10T1/2. Put plainly: Inhibition of differentiation of mouse C3H10T1/2 cells to adipocytes assessed as lipid accumulation at 20 uM by oil red O staining-based assay. The class given is functional, cell-based. In short, it runs like this:
(§3)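 C3H10T1/2 mesenchymal cells induced toward adipocytes with an adipogenic cocktail in presence of compound. Lipid droplet accumulation visualized by Oil Red O staining.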

The nature of data set [7]: Half life in PBS at pH 7.4 at 20 degC. The class given is ADME. The following applies: buffer.
Data set [8] has as its system C3H 10T1/2. In words: Inhibition of differentiation of mouse C3H10T1/2 cells to adipocytes assessed as lipid accumulation at 1 uM by oil red O staining-based assay. The class given is functional, cell-based. In a few lines:
as §3

In data set [9] the test system is C2C12. In words: Inhibition of differentiation in mouse C2C12 cells assessed as shortening of myotubes with lower nuclei at 500 nM to 50 uM by HRP-peroxidase-based immunocytochemistry relative to control. The format is functional, cell-based. In short, it runs like this:
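C2C12 myoblasts grown with compound through differentiation, normally seen within 48 hours. Scored by cell fusion into myotubes (myotube length, nuclei per myotube) and MyHC expression relative to controls; myogenin monitored as an early marker.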

The target of data set [10] is T1, SWI/SNF-related matrix-associated actin-dependent regulator of chromatin subfamily A member 2. In words: Binding affinity to human SMARC2B expressed in BL21 (DE3)-R3-BirA cells assessed as change in melting temperature at 10 uM by sypro-orange dye-based differential scanning fluorimetric analysis. The format is cell-based. In short, it runs like this: as §2
Data set [11] is described as follows: Drug recovery in cell media after 1 week at 37 degC by HPLC analysis. The class given is physicochemical. Particulars: read-out: Drug recovery.
Data set [12] in a line: Cytotoxicity against mouse C3H10T1/2 cells assessed as cell death at 100 uM after 72 hrs by MTT assay. The format is cell-based. Particulars: c3h 10t1/2, 72 h.
Data set [13] can be described thus: Cytotoxicity against mouse C3H10T1/2 cells assessed as cell viability up to 50 uM after 72 hrs by MTT assay. The format is cell-based. Particulars: c3h 10t1/2, 72 h.
The subject of data set [14] is C2C12. Put plainly: Cytotoxicity against mouse C2C12 cells assessed as cell death at 100 uM after 72 hrs by MTT assay. The class given is cell-based. Particulars: c2c12, 72 h.

Calls of active or inactive are those of the source. The calls are words filed in the database; no cut-off is given here.

What is called ΔTm is the shift of the melting midpoint relative to a reference.

T1 sequence (P51531 whole entry): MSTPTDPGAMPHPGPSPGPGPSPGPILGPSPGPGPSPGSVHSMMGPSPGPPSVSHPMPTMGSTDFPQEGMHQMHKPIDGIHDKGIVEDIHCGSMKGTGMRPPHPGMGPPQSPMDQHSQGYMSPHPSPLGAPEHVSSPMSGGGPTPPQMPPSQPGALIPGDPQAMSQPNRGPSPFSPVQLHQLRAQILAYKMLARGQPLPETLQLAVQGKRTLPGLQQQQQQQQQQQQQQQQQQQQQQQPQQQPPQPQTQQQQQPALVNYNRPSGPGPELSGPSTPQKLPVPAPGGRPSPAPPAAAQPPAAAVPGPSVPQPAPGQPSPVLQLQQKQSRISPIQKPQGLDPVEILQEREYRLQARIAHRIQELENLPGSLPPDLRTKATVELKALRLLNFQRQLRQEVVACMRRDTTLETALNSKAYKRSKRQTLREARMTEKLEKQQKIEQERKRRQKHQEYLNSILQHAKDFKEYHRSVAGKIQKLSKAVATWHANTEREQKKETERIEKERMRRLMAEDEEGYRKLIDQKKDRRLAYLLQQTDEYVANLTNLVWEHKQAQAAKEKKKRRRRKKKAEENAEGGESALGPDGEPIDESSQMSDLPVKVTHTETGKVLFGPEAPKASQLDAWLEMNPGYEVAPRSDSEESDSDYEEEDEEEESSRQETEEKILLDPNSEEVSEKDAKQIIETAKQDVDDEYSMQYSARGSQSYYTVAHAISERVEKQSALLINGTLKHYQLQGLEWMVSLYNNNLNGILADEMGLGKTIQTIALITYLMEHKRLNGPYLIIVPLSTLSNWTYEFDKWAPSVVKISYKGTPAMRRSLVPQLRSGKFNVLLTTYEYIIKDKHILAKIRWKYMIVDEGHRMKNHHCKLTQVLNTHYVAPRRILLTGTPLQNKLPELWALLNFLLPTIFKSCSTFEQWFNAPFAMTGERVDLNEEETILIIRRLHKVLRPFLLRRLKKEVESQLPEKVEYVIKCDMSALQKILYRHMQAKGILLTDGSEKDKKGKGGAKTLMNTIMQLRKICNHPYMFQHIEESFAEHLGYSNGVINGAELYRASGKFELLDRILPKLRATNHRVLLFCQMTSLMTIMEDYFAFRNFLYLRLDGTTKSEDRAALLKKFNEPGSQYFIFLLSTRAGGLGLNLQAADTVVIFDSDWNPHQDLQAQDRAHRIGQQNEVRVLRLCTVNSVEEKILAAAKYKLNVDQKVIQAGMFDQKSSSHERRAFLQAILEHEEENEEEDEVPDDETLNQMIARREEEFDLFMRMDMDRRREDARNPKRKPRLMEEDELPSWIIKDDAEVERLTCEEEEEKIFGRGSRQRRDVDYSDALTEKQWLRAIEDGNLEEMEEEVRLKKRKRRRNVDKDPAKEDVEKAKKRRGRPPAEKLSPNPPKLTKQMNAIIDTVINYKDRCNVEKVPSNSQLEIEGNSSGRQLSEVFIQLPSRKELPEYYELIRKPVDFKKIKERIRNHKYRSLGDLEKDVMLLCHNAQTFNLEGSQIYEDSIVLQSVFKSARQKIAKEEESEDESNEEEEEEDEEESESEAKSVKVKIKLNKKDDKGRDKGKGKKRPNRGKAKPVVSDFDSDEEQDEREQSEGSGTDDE

`O=C(/C=C/N1C[C@H]2C[C@@H]1CN2c1ccccn1)c1ccccc1O`: the outcome in data set [1] and in data set [4] was inactive. Further, the Activity result in data set [2] was “Non-toxic”; in data set [12], 50%; in data set [13] it was “Non-toxic”; in data set [14], 50%. Besides, the inhibition result in data set [3], in data set [6], in data set [8] and in data set [9] was “Active” each time. Besides, the results for the ΔTm in data set [5] and in data set [10] were 8.2 °C and 5 °C, respectively. The compound further gave a t1/2 in data set [7] greater than 10.4 days. Moreover, the remaining at 168 h in [11] is greater than 90%.

(Values after ChEMBL document CHEMBL3817768, “Identification of a Chemical Probe for Family VIII Bromodomains through Optimization of a Fragment Hit” (J Med Chem, 2016).)
